Source: ChEMBL document CHEMBL4145601, “Novel Nitric Oxide Donors of Phenylsulfonylfuroxan and 3-Benzyl Coumarin Derivatives as Potent Antitumor Agents” (ACS Med Chem Lett, 2018)
Calls of active or inactive are those of the source. No cut-off for these calls is given here.

How the values were obtained:
[1] = Selectivity ratio of IC50 for human A2780 cells to IC50 for A2780/CDDP cells; format: functional
Procedure, shortened: (§1)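 Selectivity ratio = IC50 in the drug-sensitive parent line / IC50 in its resistant subline (A2780 vs A2780/CDDP, MDA-MB-231 vs MDA-MB-231/Gem, MCF-7 vs MCF-7/ADR, KB vs KB-V). Each IC50 came from MTT assays, mean of triplicates.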

NCI/ADR-RES = assay: Antiproliferative activity against human MCF7/ADR cells after 48 hrs by MTT assay; format: functional, cell-based
Procedure, shortened: (§2)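 Drug-resistant human tumour lines were A2780/CDDP (cisplatin-resistant ovarian), MDA-MB-231/Gem (gemcitabine-resistant breast), MCF-7/ADR and KB-V. Antiproliferation was read by MTT assay. IC50 is the mean of triplicate determinations.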

[2] = Antiproliferative activity against human OVCA433 cells after 48 hrs by MTT assay; format: functional, cell-based; conditions: OVCA433, 48 h
Procedure, shortened: (§3)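 Human tumour lines were HeLa (cervical), SKOV3, OVCA429, OVCA433 and A2780 (ovarian), A549 (non-small cell lung), MDA-MB-231 and MCF-7 (breast), and KB (oral epidermoid). Antiproliferation was read by MTT assay. IC50 is the mean of triplicate determinations.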

WI-38 = assay: Cytotoxicity against human WI38 cells after 72 hrs by MTS assay; format: cell-based; conditions: WI-38, 72 h
Procedure, shortened: (§4)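 Non-tumour human cells were HUVEC (umbilical vein endothelial), T29 (immortalized, nontumorigenic ovarian epithelial), WI-38 (lung fibroblasts) and MCF-10A (nontumorigenic breast epithelial). Viability was read by tetrazolium assay. IC50 is the mean of triplicate determinations.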

Homo sapiens = species: Homo sapiens; assay: Antiproliferative activity against human A2780/CDDP cells at 50 nM after 48 hrs in presence of scavenger c-PTIO by MTT assay; format: functional, cell-based
Procedure, shortened: (§5)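 A2780 and A2780/CDDP cells were exposed to compound at 50 nM together with a series of concentrations of the NO scavenger c-PTIO. Antiproliferation was measured and reported as mean ± SEM of two independent experiments.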

[3] = Selectivity ratio of IC50 for human MCF7 cells to IC50 for MCF7/ADR cells; format: functional; procedure, shortened: as §1
MCF-10A = assay: Cytotoxicity against human MCF10A cells after 72 hrs by MTS assay; format: cell-based; procedure, shortened: as §4
[4] = Antiproliferative activity against human MDA-MB-231/Gem cells after 48 hrs by MTT assay; format: functional, cell-based
A2780 [5] = assay: Antiproliferative activity against human A2780 cells at 50 nM after 48 hrs in presence of scavenger c-PTIO by MTT assay; format: functional, cell-based; procedure, shortened: as §5
[6] = Drug metabolism in human A2780 cells assessed as nitric oxide release at 100 uM after 150 mins by Griess assay; format: ADME, cell-based; conditions: a2780, 2.5 h
KB = assay: Antiproliferative activity against human KB cells after 48 hrs by MTT assay; format: functional, cell-based; procedure, shortened: as §3
[7] = Cytotoxicity against human T29 cells after 48 hrs by MTT assay; format: cell-based; conditions: T29, 48 h; procedure, shortened: as §4
A2780 [8] = assay: Antiproliferative activity against human A2780 cells after 48 hrs by MTT assay; format: functional, cell-based; conditions: A2780, 48 h; procedure, shortened: as §3
MM1.S = assay: Antiproliferative activity against human MM1S cells after 72 hrs by MTS assay; format: functional, cell-based
[9] = Antiproliferative activity against human KBV cells after 48 hrs by MTT assay; format: functional, cell-based; procedure, shortened: as §2
[10] = Selectivity ratio of IC50 for human KB cells to IC50 for KBV cells; format: functional; procedure, shortened: as §1
HUVEC = assay: Cytotoxicity against HUVEC after 48 hrs by MTT assay; format: cell-based; conditions: Homo sapiens; procedure, shortened: as §4
[11] = biological target: Dual specificity mitogen-activated protein kinase kinase; MEK1/2 (Homo sapiens) (UniProt P36507+Q02750); assay: Inhibition of MEK (unknown origin); format: protein assay
Dual specificity mitogen-activated protein kinase kinase; MEK1/2 (Homo sapiens), sequence (P36507 whole entry, looked up): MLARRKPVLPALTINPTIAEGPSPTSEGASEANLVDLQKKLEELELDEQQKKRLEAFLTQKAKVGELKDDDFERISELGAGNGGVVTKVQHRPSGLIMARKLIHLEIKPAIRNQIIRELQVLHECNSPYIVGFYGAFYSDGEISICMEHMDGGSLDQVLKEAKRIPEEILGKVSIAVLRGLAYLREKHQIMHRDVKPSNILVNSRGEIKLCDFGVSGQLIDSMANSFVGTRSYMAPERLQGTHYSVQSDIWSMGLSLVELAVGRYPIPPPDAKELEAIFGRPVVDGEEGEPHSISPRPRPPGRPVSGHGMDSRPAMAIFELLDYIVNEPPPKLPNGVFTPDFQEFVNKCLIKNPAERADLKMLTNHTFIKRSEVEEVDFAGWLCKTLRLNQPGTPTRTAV
Dual specificity mitogen-activated protein kinase kinase; MEK1/2 (Homo sapiens), sequence (Q02750 whole entry, looked up): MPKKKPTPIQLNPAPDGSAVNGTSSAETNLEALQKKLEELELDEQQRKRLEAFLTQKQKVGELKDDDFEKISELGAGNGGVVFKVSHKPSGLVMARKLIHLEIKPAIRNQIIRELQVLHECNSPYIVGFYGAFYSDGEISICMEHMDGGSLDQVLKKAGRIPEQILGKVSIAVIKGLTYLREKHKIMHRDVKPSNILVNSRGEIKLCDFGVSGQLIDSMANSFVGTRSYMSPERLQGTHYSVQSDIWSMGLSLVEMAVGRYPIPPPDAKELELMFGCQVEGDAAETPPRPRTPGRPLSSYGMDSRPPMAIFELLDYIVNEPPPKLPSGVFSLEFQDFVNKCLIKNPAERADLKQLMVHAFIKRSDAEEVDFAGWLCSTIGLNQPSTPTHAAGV

[12] = Antiproliferative activity against human A2780/CDDP cells after 48 hrs by MTT assay; format: functional, cell-based; procedure, shortened: as §2
MV4-11 = assay: Antiproliferative activity against human MV411 cells after 72 hrs by MTS assay; format: functional, cell-based; conditions: MV4-11, 72 h
Procedure, shortened: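 Human myeloid leukaemia MV-4-11 cells; antiproliferation read by MTS assay. IC50 is the mean of triplicate determinations.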

[13] = Antiproliferative activity against human OVCA429 cells after 48 hrs by MTT assay; format: functional, cell-based; conditions: OVCA429, 48 h; procedure, shortened: as §3
[14] = Selectivity ratio of IC50 for human MDA-MB-231 cells to IC50 for MDA-MB-231/Gem cells; format: functional; procedure, shortened: as §1
HeLa = assay: Antiproliferative activity against human HeLa cells after 48 hrs by MTT assay; format: functional, cell-based; procedure, shortened: as §3
A2780 [15] = assay: Induction of apoptosis in human A2780 cells assessed as increase in early apoptotic cells at 10 to 20 nM measured after 24 hrs by Annexin-V-FITC/propidium iodide staining based flow cytometric method; format: functional, cell-based
MDA-MB-231 = assay: Antiproliferative activity against human MDA-MB-231 cells after 48 hrs by MTT assay; format: functional, cell-based; conditions: MDA-MB-231, 48 h
MCF7 = assay: Antiproliferative activity against human MCF7 cells after 48 hrs by MTT assay; format: functional, cell-based; conditions: MCF7, 48 h; procedure, shortened: as §3
SK-OV-3 = assay: Antiproliferative activity against human SKOV3 cells after 48 hrs by MTT assay; format: functional, cell-based; conditions: SK-OV-3, 48 h; procedure, shortened: as §3
A549 = assay: Antiproliferative activity against human A549 cells after 48 hrs by MTT assay; format: functional, cell-based; conditions: A549, 48 h; procedure, shortened: as §3

Compound | Ratio IC50 [1] | IC50 (NCI/ADR-RES) | IC50 [2] | IC50 (WI-38) | Ratio IC50 [3] | IC50 [4] | Drug metabolism [6] | IC50 (KB) | IC50 (A2780 [8]) | IC50 [9] | Ratio IC50 [10] | IC50 [12] | IC50 (MV4-11) | IC50 [13] | Ratio IC50 [14] | IC50 (HeLa) | IC50 (MDA-MB-231) | IC50 (MCF7) | IC50 (SK-OV-3) | IC50 (A549) | also measured
Cc1c(Cc2ccc(F)cc2)c(=O)oc2cc(OCCOc3no[n+]([O-])c3S(=O)(=O)c3ccccc3)ccc12 | 0.3 | 5.1 nM | 3.3 nM | > 20000 nM | 559.4 | 6.9 nM | Metabolite_Detected | 3230 nM | 6.6 nM | 11 nM | 294 | 22.8 nM | 27.2 nM | 3.9 nM | 0.1 | 2.8 nM | 0.8 nM | 2850 nM | 8.3 nM | 3.7 nM | Activity (Homo sapiens): inactive; IC50 (MCF-10A): > 20000 nM; Activity (A2780 [5]): inactive; IC50 [7]: > 5000 nM; IC50 (MM1.S): 143 nM; IC50 (HUVEC): 270 nM; inhibition [11]: inactive; Activity (A2780 [15]): Active
COc1cccc2c1C(=O)c1c(O)c3c(c(O)c1C2=O)C[C@@](O)(C(=O)CO)C[C@@H]3O[C@H]1C[C@H](N)[C@H](O)[C@H](C)O1 [DOXORUBICIN] |  | > 100000 nM |  |  |  |  |  |  |  |  |  |  |  |  |  |  |  |  |  |  | 
Cc1ccc(NC(=O)NCc2ccc3c(c2)CN(C2CCC(=O)NC2=O)C3=O)cc1Cl (stereo not given) |  |  |  | > 20000 nM |  |  |  |  |  |  |  |  | 0.3 nM |  |  |  |  |  |  |  | IC50 (MCF-10A): 5 nM
COCCOc1no[n+]([O-])c1S(=O)(=O)c1ccccc1 | 0.3 | 7840 nM | 4390 nM |  | 0.5 | 4750 nM |  | 3690 nM | 1640 nM | 1960 nM | 1.9 | 4820 nM |  | 5170 nM | 0.3 | 8830 nM | 1230 nM | 3500 nM | 3910 nM | 4780 nM | 
COc1cc(OCCOc2no[n+]([O-])c2S(=O)(=O)c2ccccc2)ccc1C(=O)/C=C/c1ccccc1 | 0.2 | 18 nM | 10.1 nM | 440 nM | 103.6 | 10.5 nM | Metabolite_Detected | 2180 nM | 8.7 nM | 13.9 nM | 157 | 51.7 nM | 29.3 nM | 4.4 nM | 0.05 | 17.8 nM | 0.5 nM | 1860 nM | 35.8 nM | 3.3 nM | IC50 [7]: 2500 nM; IC50 (MM1.S): 28 nM; IC50 (HUVEC): 410 nM; inhibition [11]: inactive
Nc1cccc2c1CN(C1CCC(=O)NC1=O)C2=O (stereo not given) [LENALIDOMIDE] |  |  |  | > 20000 nM |  |  |  |  |  |  |  |  | > 20000 nM |  |  |  |  |  |  |  | IC50 (MCF-10A): > 20000 nM
COc1cc(OCCOc2no[n+]([O-])c2S(=O)(=O)c2ccccc2)ccc1C(=O)/C=C/c1ccc(F)cc1 | 0.4 | 47.9 nM | 6.6 nM | 560 nM | 29.5 | 93 nM | Metabolite_Detected | 1660 nM | 14.5 nM | 10.1 nM | 164.9 | 34.1 nM | 29.6 nM | 4 nM | 0.02 | 6.9 nM | 1.4 nM | 1410 nM | 25 nM | 3.5 nM | IC50 [7]: 3500 nM; IC50 (MM1.S): 25 nM; IC50 (HUVEC): 360 nM; inhibition [11]: inactive; Activity (A2780 [15]): Active
Cc1c(Cc2ccccc2)c(=O)oc2cc(OCCOc3no[n+]([O-])c3S(=O)(=O)c3ccccc3)ccc12 | 0.1 | 16.3 nM | 1.1 nM | > 20000 nM | 144.2 | 25.2 nM | Metabolite_Detected | 4540 nM | 12.7 nM | 16 nM | 283.9 | 94 nM | 24.5 nM | 1.7 nM | 0.2 | 22.9 nM | 6 nM | 2350 nM | 17.3 nM | 2 nM | IC50 (MCF-10A): > 20000 nM; IC50 [7]: > 5000 nM; IC50 (MM1.S): 12 nM; IC50 (HUVEC): 440 nM; inhibition [11]: inactive
CNS(=O)(=O)Nc1cccc(Cc2c(C)c3ccc(OCCOc4no[n+]([O-])c4S(=O)(=O)c4ccccc4)cc3oc2=O)c1 | 0.2 | 50.1 nM | 16.3 nM | 1360 nM | 62.5 | 50.4 nM | Metabolite_Detected | 1140 nM | 10.2 nM | 65.4 nM | 17.5 | 47.2 nM | 66.3 nM | 6.1 nM | 0.02 | 15.4 nM | 1.1 nM | 3130 nM | 19.2 nM | 7.9 nM | IC50 [7]: > 5000 nM; IC50 (MM1.S): 24 nM; IC50 (HUVEC): 190 nM; inhibition [11]: inactive
